Data published in ChEMBL document CHEMBL1127602, “Synthesis and tissue biodistribution of [omega-11C]palmitic acid. A novel PET imaging agent for cardiac fatty acid metabolism” (J Med Chem, 1994).
Values joined by “and” are separate entries in the source; they are usually repeats but may differ in a detail not shown here. Equal values may be shown once.

Columns and labels:
Rattus norvegicus [1] = assay: Biodistribution in rat heart after 5 min of intravenous injection at a dose of […]; type: ADME, organism-based; conditions: in vivo
Summary of the method: (§1)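 Female Sprague–Dawley rats (140–160 g, four per time point), fed ad lib, ether-anesthetized just before injection. Radiotracer bound to human serum albumin in ethanol–saline, given by femoral vein (≈50 μCi/rat). Rats sacrificed at 5, 10, 15, 30 or 60 min. Tissues excised and weighed, activity measured by γ-counting, expressed as %ID/g.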

Rattus norvegicus [2] = assay: Biodistribution in rat heart after 15 min of intravenous injection at a dose of […]; type: ADME, organism-based; conditions: in vivo, 0.25 h; summary of the method: as §1
Rattus norvegicus [3] = assay: Biodistribution in rat kidney after 30 min of intravenous injection at a dose of […]; type: ADME, organism-based; conditions: in vivo, 0.5 h; summary of the method: as §1
Rattus norvegicus [4] = assay: Biodistribution in rat muscle after 1 hr of intravenous injection at a dose of […]; type: ADME, organism-based, Muscle tissue; conditions: in vivo; summary of the method: as §1
Rattus norvegicus [5] = assay: Biodistribution in rat kidney after 1 h of intravenous injection at a dose of […]; type: ADME, organism-based; conditions: in vivo; summary of the method: as §1
Rattus norvegicus [6] = assay: Biodistribution in rat liver after 15 min of intravenous injection at a dose of […]; type: ADME, organism-based; conditions: in vivo, 0.25 h; summary of the method: as §1
Rattus norvegicus [7] = assay: Biodistribution in rat blood after 5 min of intravenous injection at a dose of […]; type: ADME, organism-based; conditions: in vivo; summary of the method: as §1
Rattus norvegicus [8] = assay: Biodistribution in rat lung after 10 min of intravenous injection at a dose of […]; type: ADME, organism-based; conditions: in vivo; summary of the method: as §1
Rattus norvegicus [9] = assay: Biodistribution in rat lung after 30 min of intravenous injection at a dose of […]; type: ADME, organism-based; conditions: in vivo, 0.5 h; summary of the method: as §1
Rattus norvegicus [10] = assay: Biodistribution in rat muscle after 15 min of intravenous injection at a dose of […]; type: ADME, organism-based, Muscle tissue; conditions: in vivo, 0.25 h; summary of the method: as §1
Rattus norvegicus [11] = assay: Biodistribution in rat heart after 10 min of intravenous injection at a dose of […]; type: ADME, organism-based; conditions: in vivo; summary of the method: as §1
Rattus norvegicus [12] = assay: Biodistribution in rat kidney after 5 min of intravenous injection at a dose of […]; type: ADME, organism-based; conditions: in vivo; summary of the method: as §1
Rattus norvegicus [13] = assay: Biodistribution in rat heart after 30 min of intravenous injection at a dose of […]; type: ADME, organism-based; conditions: in vivo, 0.5 h; summary of the method: as §1
Rattus norvegicus [14] = assay: Biodistribution in rat kidney after 15 min of intravenous injection at a dose of […]; type: ADME, organism-based; conditions: in vivo, 0.25 h; summary of the method: as §1
Rattus norvegicus [15] = assay: Biodistribution in rat liver after 5 min of intravenous injection at a dose of […]; type: ADME, organism-based; conditions: in vivo; summary of the method: as §1
Rattus norvegicus [16] = assay: Biodistribution in rat heart after 1 hr of intravenous injection at a dose of […]; type: ADME, organism-based; conditions: in vivo; summary of the method: as §1
Rattus norvegicus [17] = assay: Biodistribution in rat blood after 30 min of intravenous injection at a dose of […]; type: ADME, organism-based; conditions: in vivo, 0.5 h; summary of the method: as §1
Rattus norvegicus [18] = assay: Biodistribution in rat blood after 10 min of intravenous injection at a dose of […]; type: ADME, organism-based; conditions: in vivo; summary of the method: as §1
Rattus norvegicus [19] = assay: Biodistribution in rat liver after 10 min of intravenous injection at a dose of […]; type: ADME, organism-based; conditions: in vivo; summary of the method: as §1
Rattus norvegicus [20] = assay: Biodistribution in rat muscle after 10 min of intravenous injection at a dose of […]; type: ADME, organism-based, Muscle tissue; conditions: in vivo; summary of the method: as §1
Rattus norvegicus [21] = assay: Biodistribution in rat blood after 1 hr of intravenous injection at a dose of […]; type: ADME, organism-based; conditions: in vivo; summary of the method: as §1
Rattus norvegicus [22] = assay: Biodistribution in rat liver after 1 hr of intravenous injection at a dose of […]; type: ADME, organism-based; conditions: in vivo; summary of the method: as §1
Rattus norvegicus [23] = assay: Biodistribution in rat lung after 1 hr of intravenous injection at a dose of […]; type: ADME, organism-based; conditions: in vivo; summary of the method: as §1
Rattus norvegicus [24] = assay: Biodistribution in rat kidney after 10 min of intravenous injection at a dose of […]; type: ADME, organism-based; conditions: in vivo; summary of the method: as §1
Rattus norvegicus [25] = assay: Biodistribution in rat muscle after 5 min of intravenous injection at a dose of […]; type: ADME, organism-based, Muscle tissue; conditions: in vivo; summary of the method: as §1
Rattus norvegicus [26] = assay: Biodistribution in rat lung after 15 min of intravenous injection at a dose of […]; type: ADME, organism-based; conditions: in vivo, 0.25 h; summary of the method: as §1
Rattus norvegicus [27] = assay: Biodistribution in rat muscle after 30 min of intravenous injection at a dose of […]; type: ADME, organism-based, Muscle tissue; conditions: in vivo, 0.5 h; summary of the method: as §1
Rattus norvegicus [28] = assay: Biodistribution in rat lung after 5 min of intravenous injection at a dose of […]; type: ADME, organism-based; conditions: in vivo; summary of the method: as §1
Rattus norvegicus [29] = assay: Biodistribution in rat liver after 30 min of intravenous injection at a dose of […]; type: ADME, organism-based; conditions: in vivo, 0.5 h; summary of the method: as §1
Rattus norvegicus [30] = assay: Biodistribution in rat blood after 15 min of intravenous injection at a dose of […]; type: ADME, organism-based; conditions: in vivo, 0.25 h; summary of the method: as §1

CCCCCCCCCCCCCCCC(=O)O [PALMITIC ACID]
ID/g (Rattus norvegicus [1]): 1.675% and 0.996%
ID/g (Rattus norvegicus [2]): 0.981% and 1.011%
ID/g (Rattus norvegicus [3]): 1.28% and 1.301%
ID/g (Rattus norvegicus [4]): 0.237% and 0.194%
ID/g (Rattus norvegicus [5]): 1.166% and 1.238%
ID/g (Rattus norvegicus [6]): 8.195% and 6.252%
ID/g (Rattus norvegicus [7]): 0.25% and 0.116%
ID/g (Rattus norvegicus [8]): 1.427% and 1.272%
ID/g (Rattus norvegicus [9]): 1.423% and 1.173%
ID/g (Rattus norvegicus [10]): 0.221% and 0.166%
ID/g (Rattus norvegicus [11]): 1.372% and 1.08%
ID/g (Rattus norvegicus [12]): 1.154% and 0.994%
ID/g (Rattus norvegicus [13]): 1.813% and 0.941%
ID/g (Rattus norvegicus [14]): 1.105% and 1.184%
ID/g (Rattus norvegicus [15]): 8.189% and 5.94%
ID/g (Rattus norvegicus [16]): 1.159% and 0.792%
ID/g (Rattus norvegicus [17]): 0.43% and 0.329%
ID/g (Rattus norvegicus [18]): 0.171% and 0.13%
ID/g (Rattus norvegicus [19]): 8.38% and 8.36%
ID/g (Rattus norvegicus [20]): 0.198% and 0.179%
ID/g (Rattus norvegicus [21]): 0.237% and 0.157%
ID/g (Rattus norvegicus [22]): 6.944% and 4.853%
ID/g (Rattus norvegicus [23]): 1.154% and 1.08%
ID/g (Rattus norvegicus [24]): 1.184% and 1.343%
ID/g (Rattus norvegicus [25]): 0.197% and 0.183%
ID/g (Rattus norvegicus [26]): 1.165% and 1.246%
ID/g (Rattus norvegicus [27]): 0.222% and 0.198%
ID/g (Rattus norvegicus [28]): 1.353% and 0.945%
ID/g (Rattus norvegicus [29]): 8.25% and 5.62%
ID/g (Rattus norvegicus [30]): 0.31% and 0.373%
